Assay results taken from ChEMBL document CHEMBL3259680, “Discovery and Biological Evaluation of Novel Dual EGFR/c-Met Inhibitors” (ACS Med Chem Lett, 2014).
Active and inactive are the calls of the source. No cut-off for these calls is given here.

Key:
[1] = target: T1, Epidermal growth factor receptor (Homo sapiens, UniProt P00533); experiment: Inhibition of recombinant EGFR (unknown origin) using poly-GT peptide as substrate by Transcreener assay
[2] = target: Epidermal growth factor receptor (Homo sapiens, UniProt P00533, L858R); experiment: Inhibition of recombinant EGFR L858R mutant (unknown origin) using poly-GT peptide as substrate after 1 hr by Transcreener assay; type: protein assay
[3] = target: T2, Hepatocyte growth factor receptor (Homo sapiens, UniProt P08581); experiment: Inhibition of recombinant c-MET (unknown origin) using poly-AEKY peptide as substrate after 60 mins by ADPGlo assay
[4] = target: Insulin receptor (Homo sapiens, UniProt P06213); experiment: Inhibition of recombinant INSR (unknown origin) using fluorescent dye-labelled KKSRGDYMTMQIG peptide peptide as substrate after 1 hr by IMAP assay
[5] = tested on: A549; experiment: Cytotoxicity against human A549 cells after 48 hrs by MTT assay; type: functional, cell-based; settings: A549, 48 h
[6] = Cytotoxicity against human HCC827 cells after 48 hrs by MTT assay; type: functional, cell-based; settings: HCC827, 48 h
[7] = tested on: NCI-H1975; experiment: Cytotoxicity against human NCI-H1975 cells after 48 hrs by MTT assay; type: functional, cell-based; settings: NCI-H1975, 48 h
[8] = tested on: NCI-H1993; experiment: Cytotoxicity against human NCI-H1993 cells after 48 hrs by MTT assay; type: functional, cell-based; settings: NCI-H1993, 48 h
[9] = Cytotoxicity against mouse NIH/3T3 cells after 48 hrs by MTT assay; type: cell-based; settings: NIH3T3, 48 h
[10] = target: Epithelial discoidin domain-containing receptor 1 (Homo sapiens) (UniProt Q08345); experiment: Inhibition of recombinant DDR1 (unknown origin) at 1 uM
Method in brief: (§1)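 Single-point screen at 1 μM on a recombinant panel of 34 clinically relevant kinases; percent inhibition reported.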

[11] = target: Tyrosine-protein kinase receptor UFO (Homo sapiens) (UniProt P30530); experiment: Inhibition of recombinant AXL (unknown origin) at 1 uM; method in brief: as §1
[12] = target: Mast/stem cell growth factor receptor Kit (Homo sapiens) (UniProt P10721); experiment: Inhibition of recombinant c-KIT (unknown origin) at 1 uM; method in brief: as §1
[13] = target: Receptor tyrosine-protein kinase erbB-2 (Homo sapiens) (UniProt P04626); experiment: Inhibition of recombinant ErbB2 (unknown origin) at 1 uM; method in brief: as §1
[14] = target: Proto-oncogene tyrosine-protein kinase receptor Ret (Homo sapiens) (UniProt P07949); experiment: Inhibition of recombinant RET (unknown origin) at 1 uM; method in brief: as §1
[15] = target: Receptor-type tyrosine-protein kinase FLT3 (Homo sapiens) (UniProt P36888); experiment: Inhibition of recombinant FLT3 (unknown origin) at 1 uM; method in brief: as §1
[16] = target: T2, Hepatocyte growth factor receptor; experiment: Inhibition of recombinant c-MET (unknown origin) using poly-AEKY peptide as substrate by ADPGlo assay; settings: TDE = time-dependent effect
[17] = target: T2, Hepatocyte growth factor receptor; experiment: Inhibition of c-MET phosphorylation in human NCI-H1993 cells at 1 uM after 1 hr by Western blot analysis; type: cell-based
[18] = target: T1, Epidermal growth factor receptor; experiment: Inhibition of EGFR phosphorylation in human NCI-H1993 cells at 1 uM after 1 hr by Western blot analysis; type: cell-based
[19] = target: T2, Hepatocyte growth factor receptor; experiment: Inhibition of c-MET phosphorylation in human HCC827 cells at 1 uM after 1 hr by Western blot analysis; type: cell-based
[20] = target: T1, Epidermal growth factor receptor; experiment: Inhibition of EGFR phosphorylation in human HCC827 cells at 1 uM after 1 hr by Western blot analysis; type: cell-based
[21] = tested on: HCC827; experiment: Induction of apoptosis in human HCC827 cells at 1 uM after 24 hrs using propidium iodide by flow cytometry; type: functional, cell-based
Method in brief: (§2)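 Apoptosis read by flow cytometry; means ± SD of at least 3 independent experiments; unpaired 2-tailed Student's t test against DMSO-treated cells, p < 0.05.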

[22] = tested on: NCI-H1993; experiment: Induction of apoptosis in human NCI-H1993 cells at 1 uM after 24 hrs using propidium iodide by flow cytometry; type: functional, cell-based; method in brief: as §2
[23] = tested on: DU-145; experiment: Antiinvasive activity in human DU145 cells assessed as inhibition of HGF-induced cell motility preincubated for 1 hr before HGF treatment measured after 24 hrs by cell scattering assay; type: functional, cell-based
[24] = tested on: MDCK; experiment: Antiinvasive activity in MDCK cells assessed as inhibition of HGF-induced cell motility preincubated at 0.3 uM for 1 hr before HGF treatment measured after 48 hrs by cell scattering assay; type: functional, cell-based; settings: Canis lupus familiaris
[25] = tested on: MDCK; experiment: Cytotoxicity against MDCK cells assessed as cell death at 1 uM after 48 hrs; type: cell-based, Canis lupus familiaris; settings: dog
[26] = target: T2, Hepatocyte growth factor receptor; experiment: Competitive inhibition of recombinant c-MET (unknown origin) using poly-AEKY peptide as substrate by Lineweaver-Burk double reciprocal plot method
Method in brief: (§3)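 Recombinant enzyme activity (Vmax) measured at varied ATP and inhibitor concentrations; signal shifts (ΔS) plotted as Lineweaver–Burk double reciprocal plot to assess binding mode versus ATP.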

[27] = target: T1, Epidermal growth factor receptor; experiment: Competitive inhibition of recombinant EGFR (unknown origin) using poly-GT peptide as substrate by Lineweaver-Burk double reciprocal plot method; method in brief: as §3

With `COc1cc2c(Oc3ccc(NS(=O)(=O)c4cccc(-c5ccsc5)c4)cc3F)ccnc2cc1OCCCN1CCN(C)CC1` the IC50 [1] was 0.094 µM, the IC50 [2] was 0.31 µM and the IC50 [3] was 0.398 µM. For the same molecule, the IC50 [4] was 2.87 µM, the IC50 [5] was 4.75 µM and the IC50 [6] was 1.94 µM. For the same molecule, the IC50 [7] was 2.3 µM, the IC50 [8] was 1.36 µM and the IC50 [9] was 2.35 µM. It also gave an inhibition [10] greater than 70%, an inhibition [11] greater than 70% and an inhibition [12] greater than 70%. It also gave an inhibition [13] greater than 70%, an inhibition [14] greater than 70% and an inhibition [15] greater than 70%. For the same molecule, the inhibition [16] was “tde”, the inhibition [17] was “Active” and the inhibition [18] was “Active”. For the same molecule, the inhibition [19] was “inactive”, the inhibition [20] was “inactive” and the Activity [21] was “Active”. For the same molecule, the Activity [22] was “inactive”, the IC50 [23] was 1.1 µM and the Activity [24] was “Active”. For the same molecule, the Activity [25] was “Toxic”, the inhibition [26] was “Active” and the inhibition [27] was “Active”.
